Reference: ChEMBL document CHEMBL3596119, “Synthesis and biological characterization of a promising F-18 PET tracer for vesicular acetylcholine transporter” (Bioorg Med Chem, 2015)

How the values were obtained:
Muscle tissue [1] = assay: Biodistribution in Sprague-Dawley rat muscle at 2.2 MBq/120 uL, iv after 120 mins by gamma counting; assay type: ADME, organism-based; conditions: in vivo, 2 h
Outline: (§1)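 Adult male SD rats, isoflurane (2-3%)/oxygen anesthesia, tail-vein injection of ~2.2 MBq/120 μL tracer in 10% ethanol in saline; euthanized under anesthesia at the stated time (n = 4 per time point). Brain dissected into regions, remainder kept for total brain; organs, blood, bone collected and weighed, gamma-counted against a standard dilution of injectate; %ID/g calculated.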

Heart [2] = assay: Biodistribution in Sprague-Dawley rat heart at 2.2 MBq/120 uL, iv after 5 mins by gamma counting; assay type: ADME, organism-based; conditions: in vivo; outline: as §1
Blood [3] = assay: Biodistribution in Sprague-Dawley rat blood at 2.2 MBq/120 uL, iv after 5 mins by gamma counting; assay type: ADME, organism-based; conditions: in vivo; outline: as §1
Rattus norvegicus [4] = assay: Biodistribution in Sprague-Dawley rat total brain at 2.2 MBq/120 uL, iv after 60 mins by gamma counting; assay type: ADME, organism-based; conditions: in vivo, 1 h
Outline: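 Injected by tail vein in 10% ethanol in saline into adult male SD rats under 2-3% isoflurane/oxygen anesthesia. Rats were killed under anesthesia, n = 4 per time point. Total brain and other tissues were weighed and gamma-counted against a standard dilution of the injectate. Values are %ID/g.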

Kidney [5] = assay: Biodistribution in Sprague-Dawley rat kidney at 2.2 MBq/120 uL, iv after 120 mins by gamma counting; assay type: ADME, organism-based; conditions: in vivo, 2 h; outline: as §1
Rattus norvegicus [6] = assay: Biodistribution in Sprague-Dawley rat total brain at 2.2 MBq/120 uL, iv after 120 mins by gamma counting; assay type: ADME, organism-based; conditions: in vivo, 2 h; outline: as §1
Heart [7] = assay: Biodistribution in Sprague-Dawley rat heart at 2.2 MBq/120 uL, iv after 60 mins by gamma counting; assay type: ADME, organism-based; conditions: in vivo, 1 h; outline: as §1
Rattus norvegicus [8] = assay: Biodistribution in Sprague-Dawley rat fat at 2.2 MBq/120 uL, iv after 30 mins by gamma counting; assay type: ADME, organism-based, Adipose tissue; conditions: in vivo, 0.5 h; outline: as §1
Plasma [9] = assay: Drug metabolism in Sprague-Dawley rat plasma assessed as radioactivity at 15 to 106 MBq, iv after 5 to 60 mins by HPLC analysis; assay type: ADME, organism-based
Pancreas [10] = assay: Biodistribution in Sprague-Dawley rat pancreas at 2.2 MBq/120 uL, iv after 60 mins by gamma counting; assay type: ADME, organism-based; conditions: in vivo, 1 h; outline: as §1
Bone [11] = assay: Biodistribution in Sprague-Dawley rat bone at 2.2 MBq/120 uL, iv after 5 mins by gamma counting; assay type: ADME, organism-based, Bone element; conditions: in vivo; outline: as §1
Pancreas [12] = assay: Biodistribution in Sprague-Dawley rat pancreas at 2.2 MBq/120 uL, iv after 30 mins by gamma counting; assay type: ADME, organism-based; conditions: in vivo, 0.5 h; outline: as §1
Lung [13] = assay: Biodistribution in Sprague-Dawley rat lung at 2.2 MBq/120 uL, iv after 30 mins by gamma counting; assay type: ADME, organism-based; conditions: in vivo, 0.5 h; outline: as §1
Plasma [14] = assay: Retention time in monkey plasma assessed as radioactivity at 15 to 106 MBq after 5 to 60 mins by HPLC analysis; assay type: ADME, cell-free, Macaca mulatta; conditions: rhesus monkey
Pancreas [15] = assay: Biodistribution in Sprague-Dawley rat pancreas at 2.2 MBq/120 uL, iv after 5 mins by gamma counting; assay type: ADME, organism-based; conditions: in vivo; outline: as §1
Muscle tissue [16] = assay: Biodistribution in Sprague-Dawley rat muscle at 2.2 MBq/120 uL, iv after 30 mins by gamma counting; assay type: ADME, organism-based; conditions: in vivo, 0.5 h; outline: as §1
Muscle tissue [17] = assay: Biodistribution in Sprague-Dawley rat muscle at 2.2 MBq/120 uL, iv after 5 mins by gamma counting; assay type: ADME, organism-based; conditions: in vivo; outline: as §1
Striatum [18] = assay: Ex-vivo drug uptake in Sprague-Dawley rat striatum at 63 MBq, iv after 60 mins by autoradiography; assay type: ADME, organism-based; conditions: 1 h
Outline: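 One adult male SD rat received ~63.0 MBq by tail vein under anesthesia and was killed at 60 min. The brain was snap-frozen and cut into 100 μm horizontal sections. Sections were exposed to film for 12 h at -80 °C. Striatum-to-cerebellum ratio was quantified over 30 slices.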

Striatum [19] = assay: Biodistribution in Sprague-Dawley rat striatum at 2.2 MBq/120 uL, iv after 60 mins by gamma counting; assay type: ADME, organism-based; conditions: in vivo, 1 h; outline: as §1
Blood [20] = assay: Biodistribution in Sprague-Dawley rat blood at 2.2 MBq/120 uL, iv after 120 mins by gamma counting; assay type: ADME, organism-based; conditions: in vivo, 2 h; outline: as §1
Pancreas [21] = assay: Biodistribution in Sprague-Dawley rat pancreas at 2.2 MBq/120 uL, iv after 120 mins by gamma counting; assay type: ADME, organism-based; conditions: in vivo, 2 h; outline: as §1
Heart [22] = assay: Biodistribution in Sprague-Dawley rat heart at 2.2 MBq/120 uL, iv after 120 mins by gamma counting; assay type: ADME, organism-based; conditions: in vivo, 2 h; outline: as §1
Rattus norvegicus [23] = assay: Biodistribution in Sprague-Dawley rat brain stem at 2.2 MBq/120 uL, iv after 5 mins by gamma counting; assay type: ADME, organism-based; conditions: in vivo; outline: as §1
Bone [24] = assay: Biodistribution in Sprague-Dawley rat bone at 2.2 MBq/120 uL, iv after 60 mins by gamma counting; assay type: ADME, organism-based, Bone element; conditions: in vivo, 1 h; outline: as §1
Blood [25] = assay: Biodistribution in Sprague-Dawley rat blood at 2.2 MBq/120 uL, iv after 30 mins by gamma counting; assay type: ADME, organism-based; conditions: in vivo, 0.5 h; outline: as §1
Lung [26] = assay: Biodistribution in Sprague-Dawley rat lung at 2.2 MBq/120 uL, iv after 120 mins by gamma counting; assay type: ADME, organism-based; conditions: in vivo, 2 h; outline: as §1
Spleen [27] = assay: Biodistribution in Sprague-Dawley rat spleen at 2.2 MBq/120 uL, iv after 30 mins by gamma counting; assay type: ADME, organism-based; conditions: in vivo, 0.5 h; outline: as §1
[28] = Drug uptake in cynomolgus monkey striatum at 296 to 410 MBq administered via venous catheter after 120 mins by microPET imaging in presence of 0.25 mg/kg (-)-vesamicol; assay type: ADME, organism-based, Macaca fascicularis; conditions: in vivo, 2 h
Outline: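 Blocking scan: (-)-vesamicol 0.25 mg/kg was given through the venous catheter 5 min before the tracer (296–410 MBq). The monkey was under isoflurane anesthesia. A 2 h dynamic microPET scan followed, and striatal and cerebellar time-activity curves were generated.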

Hippocampus = assay: Biodistribution in Sprague-Dawley rat hippocampus at 2.2 MBq/120 uL, iv after 5 mins by gamma counting; assay type: ADME, organism-based; conditions: in vivo; outline: as §1
Rattus norvegicus [29] = assay: Biodistribution in Sprague-Dawley rat fat at 2.2 MBq/120 uL, iv after 60 mins by gamma counting; assay type: ADME, organism-based, Adipose tissue; conditions: in vivo, 1 h; outline: as §1
Liver [30] = assay: Biodistribution in Sprague-Dawley rat liver at 2.2 MBq/120 uL, iv after 5 mins by gamma counting; assay type: ADME, organism-based; conditions: in vivo; outline: as §1
Kidney [31] = assay: Biodistribution in Sprague-Dawley rat kidney at 2.2 MBq/120 uL, iv after 30 mins by gamma counting; assay type: ADME, organism-based; conditions: in vivo, 0.5 h; outline: as §1
Plasma [32] = assay: Metabolic stability in monkey plasma assessed as radioactivity at 15 to 106 MBq after 5 to 60 mins by HPLC analysis; assay type: ADME, cell-free, Macaca mulatta; conditions: rhesus monkey
Rattus norvegicus [33] = assay: Biodistribution in Sprague-Dawley rat fat at 2.2 MBq/120 uL, iv after 5 mins by gamma counting; assay type: ADME, organism-based, Adipose tissue; conditions: in vivo; outline: as §1
Striatum [34] = assay: Biodistribution in Sprague-Dawley rat striatum at 2.2 MBq/120 uL, iv after 30 mins by gamma counting; assay type: ADME, organism-based; conditions: in vivo, 0.5 h; outline: as §1
Lung [35] = assay: Biodistribution in Sprague-Dawley rat lung at 2.2 MBq/120 uL, iv after 5 mins by gamma counting; assay type: ADME, organism-based; conditions: in vivo; outline: as §1
Liver [36] = assay: Biodistribution in Sprague-Dawley rat liver at 2.2 MBq/120 uL, iv after 30 mins by gamma counting; assay type: ADME, organism-based; conditions: in vivo, 0.5 h; outline: as §1
Striatum [37] = assay: Biodistribution in Sprague-Dawley rat striatum at 2.2 MBq/120 uL, iv after 5 mins by gamma counting; assay type: ADME, organism-based; conditions: in vivo; outline: as §1
Spleen [38] = assay: Biodistribution in Sprague-Dawley rat spleen at 2.2 MBq/120 uL, iv after 60 mins by gamma counting; assay type: ADME, organism-based; conditions: in vivo, 1 h; outline: as §1
Thalamus = assay: Biodistribution in Sprague-Dawley rat thalamus at 2.2 MBq/120 uL, iv after 5 mins by gamma counting; assay type: ADME, organism-based; conditions: in vivo; outline: as §1

O=C(c1ccc(F)cc1)C1CCN(C2Cc3c(cccc3OCC[18F])CC2O)CC1 (single isomer, unassigned; (-))
Drug uptake (Muscle tissue [1]): 0.235 % ID/g | Drug uptake (Heart [2]): 0.706 % ID/g | Drug uptake (Blood [3]): 0.209 % ID/g | Drug uptake (Rattus norvegicus [4]): 0.425 % ID/g | Drug uptake (Kidney [5]): 0.489 % ID/g | Drug uptake (Rattus norvegicus [6]): 0.409 % ID/g | Drug uptake (Heart [7]): 0.357 % ID/g | Drug uptake (Rattus norvegicus [8]): 0.324 % ID/g | Drug metabolism (Plasma [9]): metabolite_detected | Drug uptake (Pancreas [10]): 1.324 % ID/g | Drug uptake (Bone [11]): 0.426 % ID/g | Drug uptake (Pancreas [12]): 1.2 % ID/g | Drug uptake (Lung [13]): 0.973 % ID/g | Retention_time (Plasma [14]): 9 min | Drug uptake (Pancreas [15]): 1.202 % ID/g | Drug uptake (Muscle tissue [16]): 0.258 % ID/g | Drug uptake (Muscle tissue [17]): 0.171 % ID/g | Drug uptake (Striatum [18]): Active | Drug uptake (Striatum [19]): 0.819 % ID/g | Drug uptake (Blood [20]): 0.356 % ID/g | Drug uptake (Pancreas [21]): 0.819 % ID/g | Drug uptake (Heart [22]): 0.336 % ID/g | Drug uptake (Rattus norvegicus [23]): 0.683 % ID/g | Drug uptake (Bone [24]): 0.403 % ID/g | Drug uptake (Blood [25]): 0.27 % ID/g | Drug uptake (Lung [26]): 0.551 % ID/g | Drug uptake (Spleen [27]): 0.685 % ID/g | Drug uptake [28]: Not Active | Drug uptake (Hippocampus): 0.645 % ID/g | Drug uptake (Rattus norvegicus [29]): 0.548 % ID/g | Drug uptake (Liver [30]): 1.065 % ID/g | Drug uptake (Kidney [31]): 0.883 % ID/g | Stability (Plasma [32]): 76% | Drug uptake (Rattus norvegicus [33]): 0.144 % ID/g | Drug uptake (Striatum [34]): 0.886 % ID/g | Drug uptake (Lung [35]): 2.255 % ID/g | Drug uptake (Liver [36]): 0.523 % ID/g | Drug uptake (Striatum [37]): 0.782 % ID/g | Drug uptake (Spleen [38]): 0.505 % ID/g | Drug uptake (Thalamus): 0.691 % ID/g
